System: Human immunodeficiency virus 2
Assay: Effective concentration required to inhibit cytopathicity of HIV-2(ROD) in MT-4 cells.
Type: functional, organism-based
Conditions: mt4; call rule not given here
In short: (§1)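 MT-4 cells resuspended at 6 × 10⁵ cells/mL and infected with HIV-1 IIIB or HIV-2 ROD at 100–300 CCID₅₀, with compound added at infection. Serial 5-fold dilutions were run in triplicate. After 5 days, viability was read by MTT reduction at 540 and 690 nm using the median OD of three wells. EC₅₀ is the concentration giving 50% protection from viral cytopathic effect.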

Question: Which EC50 does the source give for `CCOC(=O)c1cc(C(=CCCCC(=O)OC)c2cc(C)c(OCC)c(C(=O)OCC)c2)cc(C)c1OCC` here?
Answer: Not Active

Question: With `CCCOC(=O)CCCC=C(c1cc(C)c(OC)c(C(=O)OC)c1)c1cc(C)c(OC)c(C(=O)OC)c1` as the molecule, how does the EC50 read?
Answer: Not Active

Question: With `C#CCCCC=C(c1cc(Br)c(OC)c(C(=O)OC)c1)c1cc(Br)c(OC)c(C(=O)OC)c1` as the molecule, how does the EC50 read?
Answer: Not Active

Question: With `CCCOC(=O)CCCC=C(c1cc(Cl)c(OC)c(C(=O)OC)c1)c1cc(Cl)c(OC)c(C(=O)OC)c1` as the molecule, how does the EC50 read?
Answer: Not Active

Question: With `COCCCCC=C(c1cc(Cl)c(OC)c(COC)c1)c1cc(Cl)c(OC)c(COC)c1` as the molecule, how does the EC50 read?
Answer: Not Active

Question: Which EC50 does the source give for `COC(=O)CCCC=C(c1ccc(OC)c(OC)c1)c1ccc(OC)c(OC)c1` here?
Answer: Not Active

Question: Which EC50 does the source give for `COC(=O)CCCC=C(c1cc(C#N)c(OC)c(C(=O)OC)c1)c1cc(C#N)c(OC)c(C(=O)OC)c1` here?
Answer: Not Active

Question: For `COC(=O)CCC/C=C(/c1ccc(OC)c(OC)c1)c1cc(C)c(OC)c(C(=O)OC)c1`, which EC50 is on record?
Answer: Not Active

Question: For `CCCCCC=C(c1cc(Cl)c(OC)c(C(C)=O)c1)c1cc(Cl)c(OC)c(C(C)=O)c1`, which EC50 is on record?
Answer: Not Active

Question: With `COC(=O)CCCC=C(c1cc(C)c(OC)c(C(=O)OC)c1)c1cc(C)c(OC)c(C(=O)OC)c1` as the molecule, how does the EC50 read?
Answer: Not Active

Question: For `COC(=O)c1cc(C(=CCCCC(=O)OC(C)C)c2cc(Br)c(OC)c(C(=O)OC)c2)cc(Br)c1OC`, which EC50 is on record?
Answer: Not Active

Question: With `C=CCCCC=C(c1cc(Br)c(OC)c(C(=O)OC)c1)c1cc(Br)c(OC)c(C(=O)OC)c1` as the molecule, how does the EC50 read?
Answer: Not Active

Question: With `CCCOC(=O)c1cc(C(=CCCCC(=O)OC)c2cc(C)c(OCCC)c(C(=O)OCCC)c2)cc(C)c1OCCC` as the molecule, how does the EC50 read?
Answer: Not Active

Question: For `COC(=O)CCCC=C(c1cc(Br)c(OC)c(C(=O)OC)c1)c1cc(Br)c(OC)c(C(=O)OC)c1`, which EC50 is on record?
Answer: Not Active

Question: For `C#CCCCC=C(c1cc(Cl)c(OC)c(C(=O)OC)c1)c1cc(Cl)c(OC)c(C(=O)OC)c1`, which EC50 is on record?
Answer: Not Active

Question: Which EC50 does the source give for `CCCCCC=C(c1cc(Cl)c(OC)c(C(=S)OC)c1)c1cc(Cl)c(OC)c(C(=S)OC)c1` here?
Answer: Not Active

System: MT4
Assay: Effective concentration required to inhibit cytopathicity of HIV-1(IIIB) in MT-4 cells; Not active
Type: functional, cell-based, Homo sapiens
Conditions: not given
In short: as §1

Question: For `COCCCCC=C(c1cc(Cl)c(OC)c(COC)c1)c1cc(Cl)c(OC)c(COC)c1`, which EC50 is on record?
Answer: Not Active

Question: With `COC(=O)CCCC=C(c1ccc(OC)c(OC)c1)c1ccc(OC)c(OC)c1` as the molecule, how does the EC50 read?
Answer: Not Active

Question: Which EC50 does the source give for `COC(=O)CCC/C=C(/c1ccc(OC)c(OC)c1)c1cc(C)c(OC)c(C(=O)OC)c1` here?
Answer: Not Active

Question: Which EC50 does the source give for `CCCCCC=C(c1cc(Cl)c(OC)c(C(C)=O)c1)c1cc(Cl)c(OC)c(C(C)=O)c1` here?
Answer: Not Active

Question: For `CCCOC(=O)c1cc(C(=CCCCC(=O)OC)c2cc(C)c(OCCC)c(C(=O)OCCC)c2)cc(C)c1OCCC`, which EC50 is on record?
Answer: Not Active

Question: With `CCCCCC=C(c1cc(Cl)c(OC)c(C(=S)OC)c1)c1cc(Cl)c(OC)c(C(=S)OC)c1` as the molecule, how does the EC50 read?
Answer: Not Active

System: MT4
Assay: Evaluated for cytotoxicity in mock-infected MT-4 cells
Type: functional
Conditions: Homo sapiens
In short: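 Exponentially growing MT-4 cells were resuspended at 6 × 10⁵ cells/mL in mock-infected wells alongside infected wells, with serial 5-fold compound dilutions run in triplicate. MTT viability was read after 5 days at 540 and 690 nm using the median OD of three wells. CC₅₀ is the concentration reducing OD₅₄₀ of mock-infected controls by 50%.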

Question: With `CCOC(=O)c1cc(C(=CCCCC(=O)OC)c2cc(C)c(OCC)c(C(=O)OCC)c2)cc(C)c1OCC` as the molecule, how does the CC50 read?
Answer: > 231 µM

Question: For `CCCOC(=O)CCCC=C(c1cc(C)c(OC)c(C(=O)OC)c1)c1cc(C)c(OC)c(C(=O)OC)c1`, which CC50 is on record?
Answer: 93.4 µM

Question: Which CC50 does the source give for `C#CCCCC=C(c1cc(Br)c(OC)c(C(=O)OC)c1)c1cc(Br)c(OC)c(C(=O)OC)c1` here?
Answer: 57.8 µM

Question: For `CCCOC(=O)CCCC=C(c1cc(Cl)c(OC)c(C(=O)OC)c1)c1cc(Cl)c(OC)c(C(=O)OC)c1`, which CC50 is on record?
Answer: 159 µM

Question: Which CC50 does the source give for `COCCCCC=C(c1cc(Cl)c(OC)c(COC)c1)c1cc(Cl)c(OC)c(COC)c1` here?
Answer: 34 µM

Question: Which CC50 does the source give for `COC(=O)CCCC=C(c1ccc(OC)c(OC)c1)c1ccc(OC)c(OC)c1` here?
Answer: 7.4 µM

Question: For `COC(=O)CCCC=C(c1cc(C#N)c(OC)c(C(=O)OC)c1)c1cc(C#N)c(OC)c(C(=O)OC)c1`, which CC50 is on record?
Answer: > 247 µM

Question: For `COC(=O)CCC/C=C(/c1ccc(OC)c(OC)c1)c1cc(C)c(OC)c(C(=O)OC)c1`, which CC50 is on record?
Answer: 0.25 µM

Question: Which CC50 does the source give for `CCCCCC=C(c1cc(Cl)c(OC)c(C(C)=O)c1)c1cc(Cl)c(OC)c(C(C)=O)c1` here?
Answer: 47.1 µM

Question: Which CC50 does the source give for `COC(=O)CCCC=C(c1cc(C)c(OC)c(C(=O)OC)c1)c1cc(C)c(OC)c(C(=O)OC)c1` here?
Answer: 6.1 µM

Question: With `COC(=O)c1cc(C(=CCCCC(=O)OC(C)C)c2cc(Br)c(OC)c(C(=O)OC)c2)cc(Br)c1OC` as the molecule, how does the CC50 read?
Answer: 35.3 µM

Question: For `C=CCCCC=C(c1cc(Br)c(OC)c(C(=O)OC)c1)c1cc(Br)c(OC)c(C(=O)OC)c1`, which CC50 is on record?
Answer: 62.3 µM

Question: For `CCCOC(=O)c1cc(C(=CCCCC(=O)OC)c2cc(C)c(OCCC)c(C(=O)OCCC)c2)cc(C)c1OCCC`, which CC50 is on record?
Answer: > 209 µM

Question: For `COC(=O)CCCC=C(c1cc(Br)c(OC)c(C(=O)OC)c1)c1cc(Br)c(OC)c(C(=O)OC)c1`, which CC50 is on record?
Answer: 91 µM

Question: Which CC50 does the source give for `C#CCCCC=C(c1cc(Cl)c(OC)c(C(=O)OC)c1)c1cc(Cl)c(OC)c(C(=O)OC)c1` here?
Answer: 143 µM

Question: Which CC50 does the source give for `CCCCCC=C(c1cc(Cl)c(OC)c(C(=S)OC)c1)c1cc(Cl)c(OC)c(C(=S)OC)c1` here?
Answer: 181 µM

System: not listed separately
Assay: Half-life in rat plasma
Type: ADME
Conditions: not given

Question: With `CCOC(=O)c1cc(C(=CCCCC(=O)OC)c2cc(C)c(OCC)c(C(=O)OCC)c2)cc(C)c1OCC` as the molecule, how does the half-life read?
Answer: 37.7 min

Question: Which half-life does the source give for `CCCOC(=O)CCCC=C(c1cc(C)c(OC)c(C(=O)OC)c1)c1cc(C)c(OC)c(C(=O)OC)c1` here?
Answer: 5.2 min

Question: For `C#CCCCC=C(c1cc(Br)c(OC)c(C(=O)OC)c1)c1cc(Br)c(OC)c(C(=O)OC)c1`, which half-life is on record?
Answer: 18.9 min

Question: Which half-life does the source give for `CCCOC(=O)CCCC=C(c1cc(Cl)c(OC)c(C(=O)OC)c1)c1cc(Cl)c(OC)c(C(=O)OC)c1` here?
Answer: 7.4 min

Question: For `COC(=O)CCCC=C(c1ccc(OC)c(OC)c1)c1ccc(OC)c(OC)c1`, which half-life is on record?
Answer: 0.9 min

Question: For `COC(=O)CCCC=C(c1cc(C#N)c(OC)c(C(=O)OC)c1)c1cc(C#N)c(OC)c(C(=O)OC)c1`, which half-life is on record?
Answer: 12.4 min

Question: For `COC(=O)CCC/C=C(/c1ccc(OC)c(OC)c1)c1cc(C)c(OC)c(C(=O)OC)c1`, which half-life is on record?
Answer: 19.2 min

Question: Which half-life does the source give for `COC(=O)CCCC=C(c1cc(C)c(OC)c(C(=O)OC)c1)c1cc(C)c(OC)c(C(=O)OC)c1` here?
Answer: 42.9 min

Question: With `COC(=O)c1cc(C(=CCCCC(=O)OC(C)C)c2cc(Br)c(OC)c(C(=O)OC)c2)cc(Br)c1OC` as the molecule, how does the half-life read?
Answer: 5.7 min

Question: Which half-life does the source give for `C=CCCCC=C(c1cc(Br)c(OC)c(C(=O)OC)c1)c1cc(Br)c(OC)c(C(=O)OC)c1` here?
Answer: 58.5 min

Question: For `COC(=O)CCCC=C(c1cc(Br)c(OC)c(C(=O)OC)c1)c1cc(Br)c(OC)c(C(=O)OC)c1`, which half-life is on record?
Answer: 6.2 min

Question: Which half-life does the source give for `C#CCCCC=C(c1cc(Cl)c(OC)c(C(=O)OC)c1)c1cc(Cl)c(OC)c(C(=O)OC)c1` here?
Answer: 20.6 min

System: Human immunodeficiency virus 1
Assay: Effective concentration required to inhibit cytopathicity of HIV-1(IIIB) in MT-4 cells
Type: functional, organism-based
Conditions: Human immunodeficiency virus 1, MT4
In short: as §1

Question: Which EC50 does the source give for `CCOC(=O)c1cc(C(=CCCCC(=O)OC)c2cc(C)c(OCC)c(C(=O)OCC)c2)cc(C)c1OCC` here?
Answer: 14.1 µM

Question: With `CCCOC(=O)CCCC=C(c1cc(C)c(OC)c(C(=O)OC)c1)c1cc(C)c(OC)c(C(=O)OC)c1` as the molecule, how does the EC50 read?
Answer: 3.5 µM

Question: For `C#CCCCC=C(c1cc(Br)c(OC)c(C(=O)OC)c1)c1cc(Br)c(OC)c(C(=O)OC)c1`, which EC50 is on record?
Answer: 0.7 µM

Question: Which EC50 does the source give for `CCCOC(=O)CCCC=C(c1cc(Cl)c(OC)c(C(=O)OC)c1)c1cc(Cl)c(OC)c(C(=O)OC)c1` here?
Answer: 3.1 µM

Question: Which EC50 does the source give for `COC(=O)CCCC=C(c1cc(C#N)c(OC)c(C(=O)OC)c1)c1cc(C#N)c(OC)c(C(=O)OC)c1` here?
Answer: 0.8 µM

Question: Which EC50 does the source give for `COC(=O)CCCC=C(c1cc(C)c(OC)c(C(=O)OC)c1)c1cc(C)c(OC)c(C(=O)OC)c1` here?
Answer: 1 µM

Question: Which EC50 does the source give for `COC(=O)c1cc(C(=CCCCC(=O)OC(C)C)c2cc(Br)c(OC)c(C(=O)OC)c2)cc(Br)c1OC` here?
Answer: 2.7 µM

Question: For `C=CCCCC=C(c1cc(Br)c(OC)c(C(=O)OC)c1)c1cc(Br)c(OC)c(C(=O)OC)c1`, which EC50 is on record?
Answer: 3 µM

Question: Which EC50 does the source give for `COC(=O)CCCC=C(c1cc(Br)c(OC)c(C(=O)OC)c1)c1cc(Br)c(OC)c(C(=O)OC)c1` here?
Answer: 0.3 µM

Question: For `C#CCCCC=C(c1cc(Cl)c(OC)c(C(=O)OC)c1)c1cc(Cl)c(OC)c(C(=O)OC)c1`, which EC50 is on record?
Answer: 1.1 µM

— ChEMBL document CHEMBL1137077, “Design, synthesis, anti-HIV activities, and metabolic stabilities of alkenyldiarylmethane (ADAM) non-nucleoside reverse transcriptase inhibitors” (J Med Chem, 2004)
